Active and inactive are the calls of the source. The rule behind the calls is not given here.
Tests used:
Histone deacetylase 1 [1] = biological target: T1, Histone deacetylase 1 (Homo sapiens, UniProt Q13547); assay: Inhibition of HDAC1 (unknown origin) after 60 mins by MALDI mass spectrometry
[2] = biological target: T2, Histone deacetylase 8 (Homo sapiens) (UniProt Q9BY41); assay: Inhibition of His-tagged HDAC8 (unknown origin) expressed in Escherichia coli BL21(DE3) at 10 uM after 60 mins by MALDI mass spectrometry
T2 sequence (whole entry): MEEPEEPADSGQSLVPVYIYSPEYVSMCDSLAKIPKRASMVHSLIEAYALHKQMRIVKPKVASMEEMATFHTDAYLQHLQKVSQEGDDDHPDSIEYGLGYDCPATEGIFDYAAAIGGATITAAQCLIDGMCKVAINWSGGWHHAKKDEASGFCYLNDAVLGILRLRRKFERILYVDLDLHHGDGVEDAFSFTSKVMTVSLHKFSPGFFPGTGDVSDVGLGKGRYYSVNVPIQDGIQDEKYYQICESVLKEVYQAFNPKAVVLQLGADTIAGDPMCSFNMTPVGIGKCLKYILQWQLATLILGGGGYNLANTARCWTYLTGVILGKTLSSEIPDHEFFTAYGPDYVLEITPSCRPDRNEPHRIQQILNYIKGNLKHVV
Method in brief: (§1)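 Enzyme (250 nM) was incubated with inhibitor for 60 min at 37 °C in Tris-HCl pH 8.0 buffer containing NaCl, KCl, MgCl2 and BSA. Substrates were GRK(ac)FGC for HDAC1/HDAC8 and GRK(ac)YGC for HDAC6. Reactions were TSA-quenched, immobilized on maleimide SAMs and read by MALDI (SAMDI); deacetylation was taken as the product fraction.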

[3] = biological target: T3, Protein deacetylase HDAC6 (Homo sapiens) (UniProt Q9UBN7); assay: Inhibition of His-tagged HDAC6 (unknown origin) expressed in Escherichia coli BL21(DE3) at 10 uM after 60 mins by MALDI mass spectrometry
T3 sequence (whole entry): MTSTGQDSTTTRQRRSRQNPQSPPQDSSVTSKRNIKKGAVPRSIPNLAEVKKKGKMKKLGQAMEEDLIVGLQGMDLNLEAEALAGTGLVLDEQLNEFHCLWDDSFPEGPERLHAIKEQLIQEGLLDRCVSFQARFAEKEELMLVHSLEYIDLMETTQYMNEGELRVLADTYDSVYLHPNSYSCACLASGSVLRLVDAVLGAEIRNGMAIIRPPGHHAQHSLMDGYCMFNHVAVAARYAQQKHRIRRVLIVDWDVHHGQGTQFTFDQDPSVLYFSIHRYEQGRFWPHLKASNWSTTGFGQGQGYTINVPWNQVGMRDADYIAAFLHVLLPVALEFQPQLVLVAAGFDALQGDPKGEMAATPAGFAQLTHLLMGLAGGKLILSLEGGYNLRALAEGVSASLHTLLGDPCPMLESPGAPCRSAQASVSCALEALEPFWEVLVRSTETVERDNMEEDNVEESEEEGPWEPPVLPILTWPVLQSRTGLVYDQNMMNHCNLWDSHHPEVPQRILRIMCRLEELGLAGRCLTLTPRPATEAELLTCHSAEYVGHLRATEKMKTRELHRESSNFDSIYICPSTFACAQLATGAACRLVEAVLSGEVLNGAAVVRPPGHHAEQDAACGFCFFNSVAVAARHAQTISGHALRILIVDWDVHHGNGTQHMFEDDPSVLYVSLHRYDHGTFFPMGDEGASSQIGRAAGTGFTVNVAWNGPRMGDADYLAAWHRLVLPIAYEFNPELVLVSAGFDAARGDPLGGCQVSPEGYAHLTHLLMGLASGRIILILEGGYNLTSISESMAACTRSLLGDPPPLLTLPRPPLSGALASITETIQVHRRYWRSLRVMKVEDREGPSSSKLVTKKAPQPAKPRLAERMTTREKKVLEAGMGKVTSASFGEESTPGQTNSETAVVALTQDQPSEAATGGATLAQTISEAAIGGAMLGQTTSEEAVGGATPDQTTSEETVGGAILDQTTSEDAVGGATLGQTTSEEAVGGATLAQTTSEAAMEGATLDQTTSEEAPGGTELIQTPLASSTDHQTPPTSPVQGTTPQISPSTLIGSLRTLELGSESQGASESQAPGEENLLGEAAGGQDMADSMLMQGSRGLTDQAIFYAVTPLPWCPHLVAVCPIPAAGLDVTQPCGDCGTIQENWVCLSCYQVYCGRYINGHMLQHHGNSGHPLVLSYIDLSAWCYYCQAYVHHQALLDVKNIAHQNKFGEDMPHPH
Method in brief: as §1

[4] = biological target: T4, Protein deacetylase HDAC6 (Homo sapiens, UniProt Q9UBN7); assay: Inhibition of HDAC6 (unknown origin) after 60 mins by MALDI mass spectrometry
T4 sequence (Q9UBN7 whole entry): T3 sequence (whole entry)

KB [5] = assay: Cytotoxicity against human KB cells at 100 uM after 72 hrs by MTS assay; type: functional
Method in brief: (§2)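 Cells kept in folate-free RPMI with 10% FBS and 1% pen/strep (KB, HeLa) or DMEM with 10% FBS and 1% pen/strep (A549). For the assay, cells were plated in folate-free RPMI for 24 h, then drug-treated for 72 h at 0.1% DMSO. Viability was read by MTS. Mean ± SD from at least 2 independent triplicate experiments.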

Histone deacetylase 8 = biological target: T5, Histone deacetylase 8 (Homo sapiens, UniProt Q9BY41); assay: Inhibition of His-tagged HDAC8 (unknown origin) expressed in Escherichia coli BL21(DE3) after 60 mins by MALDI mass spectrometry
T5 sequence (Q9BY41 whole entry): T2 sequence (whole entry)

HeLa [6] = assay: Cytotoxicity against human HeLa cells at 100 uM after 72 hrs by MTS assay; type: functional
Method in brief: as §2

Histone deacetylase 1 [7] = biological target: T1, Histone deacetylase 1; assay: Inhibition of His-tagged HDAC1 (unknown origin) expressed in Escherichia coli BL21(DE3) at 10 uM after 60 mins by MALDI mass spectrometry
Method in brief: as §1

KB [8] = assay: Cytotoxicity against human KB cells after 72 hrs by MTS assay; type: functional, cell-based
A549 = assay: Cytotoxicity against human A549 cells at 100 uM after 72 hrs by MTS assay; type: functional; settings: A549, 72 h
Method in brief: as §2

[9] = biological target: T3, Protein deacetylase HDAC6 (Homo sapiens); assay: Inhibition of HDAC6 in human KB cells assessed as increase in tubulin acetylation at >= IC50 after 4 hrs by Western blotting analysis; type: cell-based
Method in brief: (§3)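 KB cells were plated for 24 h, then compound-treated for 4 h (tubulin acetylation) or 24 h (histone H4 acetylation). Cells were PBS-washed and lysed in CelLytic M with protease inhibitor cocktail. Protein was Bradford-quantified and equal amounts were resolved by SDS-PAGE at 100 V. Detection used IRDye680 and IRDye800 secondary antibodies.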

KB [10] = assay: Cytotoxicity against human KB cells at 25 uM after 72 hrs by MTS assay in presence of folic acid
HeLa [11] = assay: Cytotoxicity against human HeLa cells after 72 hrs by MTS assay; type: functional, cell-based
Homo sapiens [12] = species on record: Homo sapiens; assay: Selectivity ratio of IC50 for His-tagged HDAC8 (unknown origin) to IC50 for His-tagged HDAC6 (unknown origin)
Method in brief: as §1

[13] = biological target: T3, Protein deacetylase HDAC6 (Homo sapiens); assay: Inhibition of HDAC6 in human KB cells assessed as increase in tubulin acetylation at 100 uM after 4 hrs by Western blotting analysis; type: cell-based
Method in brief: as §3

Homo sapiens [14] = species on record: Homo sapiens; assay: Selectivity ratio of IC50 for His-tagged HDAC1 (unknown origin) to IC50 for His-tagged HDAC6 (unknown origin)
Method in brief: as §1

T1 sequence (Q13547 whole entry): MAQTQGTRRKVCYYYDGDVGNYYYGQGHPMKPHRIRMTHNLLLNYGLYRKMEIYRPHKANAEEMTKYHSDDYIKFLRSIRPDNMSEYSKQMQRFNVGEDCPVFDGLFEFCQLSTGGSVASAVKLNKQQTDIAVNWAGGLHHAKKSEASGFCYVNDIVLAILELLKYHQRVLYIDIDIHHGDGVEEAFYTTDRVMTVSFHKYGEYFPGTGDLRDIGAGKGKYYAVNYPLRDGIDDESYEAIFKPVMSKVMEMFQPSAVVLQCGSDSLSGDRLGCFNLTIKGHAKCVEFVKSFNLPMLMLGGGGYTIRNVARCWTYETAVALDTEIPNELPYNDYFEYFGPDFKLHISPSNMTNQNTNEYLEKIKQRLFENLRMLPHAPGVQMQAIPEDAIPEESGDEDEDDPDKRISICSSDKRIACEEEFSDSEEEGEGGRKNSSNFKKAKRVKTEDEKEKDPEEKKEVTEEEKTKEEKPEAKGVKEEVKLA

IC50 (Histone deacetylase 1 [1]) [nM]	inhibition [2] [%]	IC50 [4] [nM]	IC50 (Histone deacetylase 8) [nM]	Structure (SMILES)	inhibition at 100 µM (KB [5]) [%]	inhibition at 100 µM (HeLa [6]) [%]	further results
524	–	10.2	7590	Nc1nc2ncc(CNc3ccc(C(=O)NCCCCCCCCC(=O)NO)cc3)nc2c(=O)[nH]1	33	35	–
6150	39	212	–	Nc1nc2ncc(CNc3ccc(C(=O)NCCCCC(=O)NO)cc3)nc2c(=O)[nH]1	< 20	< 20	–
16.1	–	55.4	9380	Nc1nc2ncc(CNc3ccc(C(=O)NCCCCCCCC(=O)NO)cc3)nc2c(=O)[nH]1	–	–	inhibition at 100 µM (A549): < 20%; Activity [9]: Active; Activity (KB [10]): inactive; IC50 (HeLa [11]): 56600 nM; IC50 (KB [8]): 30300 nM
79.6	41	43.6	–	Nc1nc2ncc(CNc3ccc(C(=O)NCCCCCC(=O)NO)cc3)nc2c(=O)[nH]1	25	< 20	–
–	25	1460	–	Nc1nc2ncc(CNc3ccc(C(=O)NCCCC(=O)NO)cc3)nc2c(=O)[nH]1	< 20	< 20	inhibition (Histone deacetylase 1 [7]): 22.1%
23.4	–	12.2	1060	Nc1nc2ncc(CNc3ccc(C(=O)NCCCCCCC(=O)NO)cc3)nc2c(=O)[nH]1	–	34	inhibition at 100 µM (A549): < 20%; Activity [9]: Active; IC50 (KB [8]): 53700 nM
2390	–	17.6	581	Nc1nc2ncc(CNc3ccc(C(=O)NO)cc3)nc2c(=O)[nH]1	–	–	Ratio IC50 (Homo sapiens [12]): 32; Activity [13]: Active; Ratio IC50 (Homo sapiens [14]): 130

Continued, compound first:

Structure (SMILES)	IC50 (Histone deacetylase 1 [1]) [nM]	inhibition [2] [%]	IC50 [4] [nM]	IC50 (Histone deacetylase 8) [nM]	inhibition at 100 µM (KB [5]) [%]	inhibition at 100 µM (HeLa [6]) [%]	further results
Nc1nc2ncc(CNc3ccc(C(=O)N[C@@H](CCC(=O)NCCCCCCC(=O)Nc4cc(-c5cccs5)ccc4N)C(=O)O)cc3)nc2c(=O)[nH]1	435	< 20	–	–	–	–	inhibition [3]: < 20%
Nc1nc2ncc(CNc3ccc(C(=O)N[C@@H](CCC(=O)NCCCCCCC(=O)NO)C(=O)O)cc3)nc2c(=O)[nH]1	1770	–	132	2390	< 20	< 20	–
Nc1nc2ncc(CNc3ccc(C(=O)NCCCCCCCCCC(=O)NO)cc3)nc2c(=O)[nH]1	–	40	476	–	47	36	inhibition (Histone deacetylase 1 [7]): 53%
Nc1nc2ncc(CNc3ccc(C(=O)N[C@@H](CCC(=O)NCCCCCCCC(=O)NO)C(=O)O)cc3)nc2c(=O)[nH]1	1800	–	193	2370	< 20	< 20	–
CC(=O)Nc1ccc(C(=O)Nc2cc(-c3cccs3)ccc2N)cc1	–	–	–	–	–	–	IC50 (KB [8]): 5270 nM
Nc1nc2ncc(CNc3ccc(C(=O)N[C@@H](CCC(=O)NCCCC(=O)Nc4cc(-c5cccs5)ccc4N)C(=O)O)cc3)nc2c(=O)[nH]1	2940	23	–	–	–	–	inhibition [3]: 22.8%
Nc1nc2ncc(CNc3ccc(C(=O)N[C@@H](CCC(=O)NCCCCCCCCC(=O)NO)C(=O)O)cc3)nc2c(=O)[nH]1	2760	–	179	1560	–	–	–
Nc1nc2ncc(CNc3ccc(C(=O)N[C@@H](CCC(=O)NO)C(=O)O)cc3)nc2c(=O)[nH]1	–	< 20	–	–	–	–	inhibition (Histone deacetylase 1 [7]): < 20%; inhibition [3]: < 20%
Nc1nc2ncc(CNc3ccc(C(=O)N[C@@H](CCC(=O)NCCCCCCCCC(=O)Nc4cc(-c5cccs5)ccc4N)C(=O)O)cc3)nc2c(=O)[nH]1	309	< 20	–	–	–	–	inhibition [3]: < 20%
Nc1nc2ncc(CNc3ccc(C(=O)N[C@@H](CCC(=O)NCCCCCCCC(=O)Nc4cc(-c5cccs5)ccc4N)C(=O)O)cc3)nc2c(=O)[nH]1	287	–	–	10000	–	–	inhibition [3]: < 20%
Nc1nc2ncc(CNc3ccc(C(=O)N[C@@H](CCC(=O)NCCCC(=O)NO)C(=O)O)cc3)nc2c(=O)[nH]1	–	40	8050	–	–	–	inhibition (Histone deacetylase 1 [7]): < 20%
